{"source": "ChEMBL document CHEMBL5126550", "about": "“In Silico Optimized Stapled Peptides Targeting WASF3 in Breast Cancer” (2022)", "key": {"MDA-MB-231 [1]": {"tested_on": "MDA-MB-231", "test": "Antiinvasive activity against human MDA-MB-231 cells assessed as reduction in cell motility at 2 uM incubated for 18 hrs by wound healing assay", "assay_type": "functional, cell-based"}, "MDA-MB-231 [2]": {"tested_on": "MDA-MB-231", "test": "Drug uptake in human MDA-MB-231 cells by measuring uptake of fluorescence intensity in cytoplasm at 10 uM measured after 4 hrs by fluorescence microscopy method"}, "MDA-MB-231 [3]": {"tested_on": "MDA-MB-231", "test": "Drug uptake in human MDA-MB-231 cells by measuring uptake of fluorescence intensity in cytoplasm at 10 uM measured after 4 hrs by fluorescence microscopy method", "assay_type": "functional, cell-based", "summary_of_the_method": "(§1)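 Cells incubated 4 h with 5(6)-carboxyfluorescein-labeled peptide (2 μM or 10 μM) or DMSO. Cytoplasmic fluorescence imaged by fluorescence microscopy. n = 4.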"}, "[4]": {"molecular_target": "T1, Actin-binding protein WASF3 (Homo sapiens) (UniProt Q9UPY6)", "T1 sequence (whole entry)": "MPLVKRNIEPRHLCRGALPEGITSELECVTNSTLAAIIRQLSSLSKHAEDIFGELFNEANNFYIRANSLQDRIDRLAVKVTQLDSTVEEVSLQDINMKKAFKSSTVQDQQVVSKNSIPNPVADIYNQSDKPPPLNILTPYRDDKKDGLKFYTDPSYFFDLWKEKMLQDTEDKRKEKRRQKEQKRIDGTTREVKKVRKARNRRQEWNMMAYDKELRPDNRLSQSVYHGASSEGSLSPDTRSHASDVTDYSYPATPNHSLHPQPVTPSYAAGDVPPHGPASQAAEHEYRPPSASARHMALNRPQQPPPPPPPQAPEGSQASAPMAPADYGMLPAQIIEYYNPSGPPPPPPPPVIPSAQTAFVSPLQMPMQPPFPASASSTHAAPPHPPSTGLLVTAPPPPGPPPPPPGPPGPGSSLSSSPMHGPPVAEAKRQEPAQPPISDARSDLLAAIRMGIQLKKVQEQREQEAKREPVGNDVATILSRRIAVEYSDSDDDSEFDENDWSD", "test": "Degradation of WASF3 in human serum starved MDA-MB-231 cells assessed as reduction in ABI2 expression at 2 uM measured after 72 hrs by Western blot analysis", "assay_type": "cell-based", "summary_of_the_method": "(§2)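 Cells treated 72 h with peptides or controls. Lysates immunoblotted for ABI2 and WASF3. Band densitometry from three independent Western blots.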"}, "[5]": {"molecular_target": "T1, Actin-binding protein WASF3 (Homo sapiens)", "test": "Degradation of WASF3 in human serum starved MDA-MB-231 cells assessed as reduction in WASF3 expression at 2 uM measured after 72 hrs by Western blot analysis", "assay_type": "cell-based", "summary_of_the_method": "as §2"}, "MDA-MB-231 [6]": {"tested_on": "MDA-MB-231", "test": "Antiinvasive activity against human MDA-MB-231 cells assessed as reduction in number of invading cells incubated for 24 hrs by crystal violet staining based matrigel trans well migration assay", "assay_type": "functional, cell-based", "details": "dose 0.5-2 µM, DDE = dose-dependent effect", "summary_of_the_method": "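Matrigel invasion assay with peptide at 0.5–2 μM, scramble control (2 μM), reference peptide (10 μM) or DMSO. Invading cells fixed with paraformaldehyde, stained with crystal violet, imaged and counted in ImageJ. At least three independent assays; mean ± SD; one-way ANOVA with Bonferroni test.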"}, "MDA-MB-231 [7]": {"tested_on": "MDA-MB-231", "test": "Antiinvasive activity against human MDA-MB-231 cells assessed as reduction in cell motility incubated for 18 hrs by wound healing assay relative to control", "assay_type": "functional, cell-based", "details": "dose 0.5-2 µM, DDE = dose-dependent effect"}, "MDA-MB-231 [8]": {"tested_on": "MDA-MB-231", "test": "Induction of WRC disruption in human MDA-MB-231 cells assessed as increase in actin stress fiber formation at 2 uM incubated for 4 hrs by phalloidin-iFluor 594 dye based inverted fluorescent microscopic method", "assay_type": "functional, cell-based", "summary_of_the_method": "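Cells treated 4 h with biotin-labeled peptides, scramble control or DMSO. Cells then fixed, permeabilized and stained with phalloidin-iFluor 594 to show polymeric actin stress fibers by fluorescence imaging. n = 4.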"}, "[9]": {"molecular_target": "Abl interactor 2 (Homo sapiens) (UniProt Q9NYB9)", "sequence (Q9NYB9 whole entry, looked up)": "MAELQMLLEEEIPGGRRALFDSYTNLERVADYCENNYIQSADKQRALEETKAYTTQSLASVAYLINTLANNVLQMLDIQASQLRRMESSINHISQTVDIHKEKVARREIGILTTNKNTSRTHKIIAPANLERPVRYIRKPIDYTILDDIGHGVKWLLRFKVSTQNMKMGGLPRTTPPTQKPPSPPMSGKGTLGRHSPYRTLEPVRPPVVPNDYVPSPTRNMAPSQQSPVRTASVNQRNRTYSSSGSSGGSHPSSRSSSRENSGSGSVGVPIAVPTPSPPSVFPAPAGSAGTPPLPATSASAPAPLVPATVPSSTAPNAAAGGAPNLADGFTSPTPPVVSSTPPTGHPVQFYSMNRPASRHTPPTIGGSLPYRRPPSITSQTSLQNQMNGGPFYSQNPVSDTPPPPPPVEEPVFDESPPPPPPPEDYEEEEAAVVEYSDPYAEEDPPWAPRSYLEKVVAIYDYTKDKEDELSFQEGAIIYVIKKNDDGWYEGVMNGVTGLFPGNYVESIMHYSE", "test": "Binding affinity to ABI2 in human MDA-MB-231 cells at 2 uM measured after 4 hrs by measuring pulldown using streptavidin agarose resin by immunoblot analysis"}, "MDA-MB-231 [10]": {"tested_on": "MDA-MB-231", "test": "Antiinvasive activity against human MDA-MB-231 cells assessed as reduction in cell motility at 0.5 to 2 uM incubated for 18 hrs by wound healing assay relative to control", "assay_type": "functional", "set-up": "scale not given: the % may be the effect or the level left", "details": "dose 0.5-2 µM"}, "MDA-MB-231 [11]": {"tested_on": "MDA-MB-231", "test": "Drug uptake in human MDA-MB-231 cells by measuring uptake of fluorescence intensity in cytoplasm at 2 uM measured after 4 hrs by fluorescence microscopy method", "assay_type": "functional, cell-based", "summary_of_the_method": "as §1"}, "MDA-MB-231 [12]": {"tested_on": "MDA-MB-231", "test": "Downregulation of MMP9 expression in human MDA-MB-231 cells at 2 uM measured after 72 hrs by immunoblot analysis", "assay_type": "functional, cell-based", "summary_of_the_method": "(§3)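 Cells exposed 72 h to peptides, scramble control or vehicle. MMP9 protein levels measured by immunoblotting and quantified by densitometry across three independent blots. Levels compared against scramble control and vehicle.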"}, "[13]": {"test": "Downregulation of MMP9 expression in human MDA-MB-231 cells at 2 uM measured after 72 hrs by immunoblot analysis relative to control", "assay_type": "functional", "summary_of_the_method": "as §3"}}, "note": "Activity calls are given as the source filed them. No cut-off for these calls is given here. Square brackets hold non-standard residues; d marks the D form. Peptide text beside a SMILES is read from it. Gly(pent-4-enyl) = C=CCCC[C@H](N)C(=O)O"}
{"smiles": "C=CCCC[C@H](NC(=O)[C@H](CO)NC(=O)[C@H](CC(C)C)NC(=O)[C@H](CCCCN)NC(=O)[C@H](CO)NC(=O)[C@H](CC(C)C)NC(=O)[C@H](CCC(N)=O)NC(=O)[C@H](CCCNC(=N)N)NC(=O)[C@@H](NC(=O)[C@@H](NC(=O)[C@@H](N)CCCCN)[C@@H](C)CC)[C@@H](C)CC)C(=O)N[C@@H](Cc1cnc[nH]1)C(=O)N[C@@H](C)C(=O)N[C@@H](CCC(=O)O)C(=O)N[C@@H](CCCC=C)C(=O)N[C@H](C(=O)N[C@@H](Cc1ccccc1)C(=O)NCC(=O)N[C@@H](CCC(=O)O)C(=O)N[C@@H](CC(C)C)C(=O)N[C@@H](Cc1ccccc1)C(=O)N[C@@H](CCCCN)C(=O)O)[C@@H](C)CC", "note": "(H-KIIRQLSKLS[Gly(pent-4-enyl)]HAE[Gly(pent-4-enyl)]IFGELFK-OH)", "values": [{"measurement": "Activity", "setting": "MDA-MB-231 [1]", "result": "Active"}]}
{"smiles": "C=CCCC[C@H](NC(=O)[C@H](CO)NC(=O)[C@H](CC(N)=O)NC(=O)[C@@H](NC(=O)[C@H](CCCC=C)NC(=O)[C@H](CCCCN)NC(=O)[C@H](CCC(=O)O)NC(=O)[C@@H](N)CC(C)C)[C@@H](C)O)C(=O)N[C@@H](CC(C)C)C(=O)N[C@@H](C)C(=O)N[C@@H](CCCCN)C(=O)N[C@H](C(=O)N[C@H](C(=O)N[C@@H](CCCNC(=N)N)C(=O)N[C@@H](CCC(N)=O)C(=O)N[C@@H](CC(C)C)C(=O)O)[C@@H](C)CC)[C@@H](C)CC", "note": "(H-LEK[Gly(pent-4-enyl)]TNS[Gly(pent-4-enyl)]LAKIIRQL-OH)", "values": [{"measurement": "Drug uptake", "setting": "MDA-MB-231 [2]", "result": "Active"}, {"measurement": "Drug uptake", "setting": "MDA-MB-231 [3]; dose 10.0 µM", "result": "Active"}, {"measurement": "Activity", "setting": "[4]", "result": "Active"}, {"measurement": "Activity", "setting": "[5]", "result": "Active"}]}
{"smiles": "C=CCCC[C@H](NC(=O)[C@H](CO)NC(=O)[C@H](CC(C)C)NC(=O)[C@H](CCC(N)=O)NC(=O)[C@H](CCCC=C)NC(=O)[C@@H](NC(=O)[C@@H](NC(=O)[C@@H](N)CCCCN)[C@@H](C)CC)[C@@H](C)CC)C(=O)N[C@@H](CC(C)C)C(=O)N[C@@H](CO)C(=O)N[C@@H](CCCCN)C(=O)N[C@@H](Cc1cnc[nH]1)C(=O)N[C@@H](C)C(=O)N[C@@H](CCC(=O)O)C(=O)N[C@@H](CCCCN)C(=O)N[C@H](C(=O)N[C@@H](Cc1ccccc1)C(=O)NCC(=O)N[C@@H](CCC(=O)O)C(=O)N[C@@H](CC(C)C)C(=O)N[C@@H](Cc1ccccc1)C(=O)N[C@@H](CCCCN)C(=O)O)[C@@H](C)CC", "note": "(H-KII[Gly(pent-4-enyl)]QLS[Gly(pent-4-enyl)]LSKHAEKIFGELFK-OH)", "values": [{"measurement": "Activity", "setting": "MDA-MB-231 [1]", "result": "Active"}]}
{"smiles": "C=CCCC[C@H](NC(=O)[C@H](CCCNC(=N)N)NC(=O)[C@@H](NC(=O)[C@@H](NC(=O)[C@@H](N)CCCC=C)[C@@H](C)CC)[C@@H](C)CC)C(=O)N[C@@H](CC(C)C)C(=O)N[C@@H](CO)C(=O)N[C@@H](CCCCN)C(=O)N[C@@H](CC(C)C)C(=O)N[C@@H](CO)C(=O)N[C@@H](CCCCN)C(=O)N[C@@H](Cc1cnc[nH]1)C(=O)N[C@@H](C)C(=O)N[C@@H](CCC(=O)O)C(=O)N[C@@H](CCCCN)C(=O)N[C@H](C(=O)N[C@@H](Cc1ccccc1)C(=O)NCC(=O)N[C@@H](CCC(=O)O)C(=O)N[C@@H](CC(C)C)C(=O)N[C@@H](Cc1ccccc1)C(=O)N[C@@H](CCCCN)C(=O)O)[C@@H](C)CC", "note": "(H-[Gly(pent-4-enyl)]IIR[Gly(pent-4-enyl)]LSKLSKHAEKIFGELFK-OH)", "values": [{"measurement": "Activity", "setting": "MDA-MB-231 [1]", "result": "Active"}]}
{"smiles": "C=CCCC[C@H](NC(=O)[C@H](CCCCN)NC(=O)[C@H](CO)NC(=O)[C@H](CC(C)C)NC(=O)[C@H](CCCC=C)NC(=O)[C@H](CO)NC(=O)[C@H](CC(C)C)NC(=O)[C@H](CCCCN)NC(=O)[C@H](CCCNC(=N)N)NC(=O)[C@@H](NC(=O)[C@@H](NC(=O)[C@@H](N)CCCCN)[C@@H](C)CC)[C@@H](C)CC)C(=O)N[C@@H](C)C(=O)N[C@@H](CCC(=O)O)C(=O)N[C@@H](CCCCN)C(=O)N[C@H](C(=O)N[C@@H](Cc1ccccc1)C(=O)NCC(=O)N[C@@H](CCC(=O)O)C(=O)N[C@@H](CC(C)C)C(=O)N[C@@H](Cc1ccccc1)C(=O)N[C@@H](CCCCN)C(=O)O)[C@@H](C)CC", "note": "(H-KIIRKLS[Gly(pent-4-enyl)]LSK[Gly(pent-4-enyl)]AEKIFGELFK-OH)", "values": [{"measurement": "Activity", "setting": "MDA-MB-231 [6]", "result": "Dde"}, {"measurement": "Activity", "setting": "MDA-MB-231 [7]", "result": "Dde"}, {"measurement": "Activity", "setting": "MDA-MB-231 [8]", "result": "Active"}, {"measurement": "Activity", "setting": "[9]", "result": "Active"}, {"measurement": "Drug uptake", "setting": "MDA-MB-231 [3]; dose 2.0 µM, in the assay text read “at 2 uM” for “at 10 uM”", "result": "Active"}, {"measurement": "Activity", "setting": "[4]", "result": "Active"}, {"measurement": "Activity", "setting": "MDA-MB-231 [10]", "result": 48, "unit": "%"}, {"measurement": "Activity", "setting": "[5]", "result": "Active"}, {"measurement": "Drug uptake", "setting": "MDA-MB-231 [11]", "result": "Active"}, {"measurement": "Activity", "setting": "MDA-MB-231 [12]", "result": "Active"}, {"measurement": "Activity", "setting": "[13]", "result": 40, "unit": "%"}, {"measurement": "Activity", "setting": "MDA-MB-231 [1]", "result": "Active"}]}
